Tests used:
[1] = test system: Radical scavenging activity; assay: Antioxidant activity assessed as DPPH radical scavenging activity […]; format: functional
How it was run: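 Shaken in the dark at room temperature for 30 min, then absorbance read at 517 nm. Negative control without compound. ED50 taken as the concentration scavenging 50% of DPPH radicals.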

[2] = Cytotoxicity against mouse RAW264.7 cells assessed as cell viability at 20 ug/ml after 24 hrs by MTT assay; format: cell-based; details: read-out: Activity
How it was run: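 Viability of RAW 264.7 cells measured by MTT after 24 h co-treatment with LPS (1000 ng/mL) and compound at 20 μg/mL. Compounds dissolved in DMSO and diluted in sterile PBS.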

RAW264.7 [3] = assay: Inhibition of LPS-induced NO production in mouse RAW264.7 cells after 24 hrs at 20 ug/ml; format: functional; set-up: scale not given: the % may be the effect or the level left
RAW264.7 [4] = assay: Inhibition of LPS-induced NO production in mouse RAW264.7 cells after 24 hrs; format: functional, cell-based; details: RAW264.7, 24 h

| SMILES | ED50 [1] | viability at 24 h, 20 ug/ml [2] | Activity (RAW264.7 [3]) | IC50 (RAW264.7 [4]) |
| --- | --- | --- | --- | --- |
| O=C(/C=C/c1ccc(O)cc1)OC[C@H]1O[C@@H](OCCc2ccc(O)c(O)c2)[C@H](O)[C@@H](O)[C@@H]1O | 33 µM | – | – | – |
| COc1cc2c(c(OC)c1O)[C@H]1c3c(cc(OC)c(O)c3OC)OC[C@@H](C2)[C@H]1CO[C@@H]1O[C@H](CO)[C@@H](O)[C@H](O)[C@H]1O | 24.7 µM | 110% | 40.37% | – |
| CC[C@H](CC[C@@H](C)[C@H]1CC[C@H]2[C@@H]3CC=C4C[C@@H](O[C@@H]5O[C@H](CO)[C@@H](O)[C@H](O)[C@H]5O)CC[C@]4(C)[C@H]3CC[C@]12C)C(C)C | > 100 µM | – | – | – |
| COc1cc([C@H]2c3c(cc(OC)c(O)c3OC)C[C@@H](CO[C@@H]3O[C@H](CO)[C@@H](O)[C@H](O)[C@H]3O)[C@@H]2CO)cc(OC)c1O | 37.6 µM | 101% | 39.22% | – |
| O=C1O[C@H]2[C@H](O)[C@@H](O)[C@H](CO)O[C@@H]2c2c1cc(O)c(O)c2O | > 100 µM | – | – | – |
| COc1cc([C@@H]2c3c(cc(OC)c(O)c3OC)C[C@H](CO)[C@H]2CO[C@@H]2O[C@H](CO)[C@@H](O)[C@H](O)[C@H]2O)cc(OC)c1O | 26.6 µM | 104% | 38.76% | – |
| COc1cc(CCO)cc(OC)c1O[C@@H]1O[C@H](CO)[C@@H](O)[C@H](O)[C@H]1O | > 100 µM | – | – | – |
| O=c1c(O[C@@H]2O[C@H](CO)[C@@H](O)[C@H](O)[C@H]2O)coc2cc(O)cc(O)c12 | > 100 µM | 105% | 53.79% | – |
| O=C1c2c(O)cc(O)cc2O[C@H](c2ccc(O)c(O)c2)[C@@H]1O[C@@H]1OC[C@@H](O)[C@H](O)[C@H]1O | 26.6 µM | 108% | 35.32% | – |
| O=C1c2c(O)cc(O)cc2O[C@@H](c2ccc(O)c(O)c2)[C@@H]1O[C@@H]1O[C@H](CO)[C@@H](O)[C@H](O)[C@H]1O | 36.2 µM | 105% | 35.78% | – |
| Cc1c(C)c2c(c(C)c1O)CC[C@@](C)(CCC[C@H](C)CCC[C@H](C)CCCC(C)C)O2 | 27.2 µM | – | – | – |
| O=C1c2c(O)cc(O)cc2O[C@H](c2ccc(O)c(O)c2)[C@H]1O[C@@H]1O[C@H](CO)[C@@H](O)[C@H](O)[C@H]1O | 33.5 µM | 101% | 35.55% | – |
| COc1cc(CO)cc(OC)c1O[C@@H]1O[C@H](CO)[C@@H](O)[C@H](O)[C@H]1O | > 100 µM | – | – | – |
| O=C1C=CC(O)(CCO[C@@H]2O[C@H](COC(=O)/C=C/c3ccc(O)cc3)[C@@H](O)[C@H](O)[C@H]2O)C=C1 | > 100 µM | – | – | – |
| C=C(C)[C@@H]1CC[C@]2(C(=O)O)CC[C@]3(C)[C@H](CC[C@@H]4[C@@]5(C)CC[C@H](O)C(C)(C)[C@@H]5CC[C@]43C)[C@@H]12 [BETULINIC ACID] | > 100 µM | 60.3% | 56.19% | – |
| COc1cc2c(c(OC)c1O)[C@@H]1c3c(cc(OC)c(O)c3OC)OC[C@H](C2)[C@@H]1CO[C@@H]1O[C@H](CO)[C@@H](O)[C@H](O)[C@H]1O | 23.4 µM | 106% | 38.99% | – |
| COc1cc(O[C@@H]2O[C@H](CO)[C@@H](O)[C@H](O)[C@H]2O)cc(OC)c1OC | > 100 µM | – | – | – |
| COc1ccc(O[C@@H]2O[C@H](CO)[C@@H](O)[C@H](O)[C@H]2O)cc1OC | > 100 µM | – | – | – |
| COc1cc(O[C@@H]2O[C@H](CO)[C@@H](O)[C@H](O)[C@H]2O)cc(O)c1OC | > 100 µM | – | – | – |
| COc1cc(CCCO)cc(OC)c1O[C@@H]1O[C@H](CO)[C@@H](O)[C@H](O)[C@H]1O | > 100 µM | – | – | – |
| O=C1c2c(O)cc(O)cc2O[C@@H](c2ccc(O)c(O)c2)[C@H]1O[C@@H]1OC[C@@H](O)[C@H](O)[C@H]1O | 26.5 µM | 102% | 36.7% | – |
| O=C1c2c(O)cc(O)cc2OC(c2ccc(O)c(O)c2)C1O[C@@H]1OC[C@@H](O)[C@H](O)[C@H]1O (single isomer, unassigned) | 25.2 µM | 107% | 37.84% | – |
| O=c1c(O[C@@H]2OC[C@H](O)[C@H](O)[C@H]2O)coc2cc(O)cc(O)c12 | 133 µM | 106% | 38.07% | – |
| O=c1c(O)c(-c2ccc(O)c(O)c2)oc2cc(O)cc(O)c12 [QUERCETIN] | – | – | – | 1.3 µM |
| O=C1c2c(O)cc(O)cc2O[C@H](c2ccc(O)c(O)c2)[C@H]1O[C@@H]1OC[C@@H](O)[C@H](O)[C@H]1O | 30.4 µM | 105% | 33.26% | – |
| COc1cc([C@H]2c3cc(O)c(OC)cc3C[C@@H](CO)[C@@H]2CO[C@@H]2O[C@@H](C)[C@H](O)[C@@H](O)[C@H]2O)ccc1O [AVICULIN] | 44.8 µM | 112% | 39.68% | – |
| O=c1c(O[C@@H]2OC[C@@H](O)[C@H](O)[C@H]2O)coc2cc(O)cc(O)c12 | > 100 µM | 102% | 36.24% | – |
